{"source": "ChEMBL document CHEMBL4024777", "about": "“Discovery of LY3104607: A Potent and Selective G Protein-Coupled Receptor 40 (GPR40) Agonist with Optimized Pharmacokinetic Properties to Support Once Daily Oral Treatment in Patients with Type 2 Diabetes Mellitus” (J Med Chem, 2018)", "key": {"[1]": {"molecular_target": "T1, Free fatty acid receptor 1 (Homo sapiens, UniProt O14842)", "T1 sequence (O14842 whole entry)": "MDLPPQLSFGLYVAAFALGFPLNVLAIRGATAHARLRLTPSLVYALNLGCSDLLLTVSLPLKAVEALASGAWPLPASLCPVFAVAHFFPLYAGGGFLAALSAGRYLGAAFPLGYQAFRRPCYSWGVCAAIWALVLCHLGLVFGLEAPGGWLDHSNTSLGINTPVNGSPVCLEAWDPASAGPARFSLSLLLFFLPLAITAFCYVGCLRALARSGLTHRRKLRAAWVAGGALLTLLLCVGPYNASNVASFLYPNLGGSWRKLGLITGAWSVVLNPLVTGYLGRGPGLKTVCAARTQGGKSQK", "test": "Agonist activity at human PK-tagged GPR40 expressed in HEK293 cells assessed as EA-tagged beta-arrestin recruitment after 90 mins in presence of 1 % heat inactivated FBS by beta-galactosidase reporter gene assay relative to untreated control", "format": "cell-based"}, "[2]": {"molecular_target": "T1, Free fatty acid receptor 1", "test": "Agonist activity at human GPR40 receptor expressed in HEK293 cells assessed as increase in intracellular calcium flux after 2.5 hrs measured over 3 mins by calcium 4 dye-based FLIPR assay relative to linoleic acid", "format": "functional, cell-based", "set-up": "Activity: concentration or dose not given beside the values", "in_short": "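Human GPR40 calcium flux was read on FLIPR. Percent stimulation is expressed against the response to 100 uM linoleic acid.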"}, "[3]": {"test": "Protein binding in plasma (unknown origin) by equilibrium dialysis assay", "format": "ADME, cell-free", "settings": "read-out: PPB"}, "[4]": {"molecular_target": "Cytochrome P450 2C9 (Homo sapiens, UniProt P11712)", "sequence (P11712 whole entry)": "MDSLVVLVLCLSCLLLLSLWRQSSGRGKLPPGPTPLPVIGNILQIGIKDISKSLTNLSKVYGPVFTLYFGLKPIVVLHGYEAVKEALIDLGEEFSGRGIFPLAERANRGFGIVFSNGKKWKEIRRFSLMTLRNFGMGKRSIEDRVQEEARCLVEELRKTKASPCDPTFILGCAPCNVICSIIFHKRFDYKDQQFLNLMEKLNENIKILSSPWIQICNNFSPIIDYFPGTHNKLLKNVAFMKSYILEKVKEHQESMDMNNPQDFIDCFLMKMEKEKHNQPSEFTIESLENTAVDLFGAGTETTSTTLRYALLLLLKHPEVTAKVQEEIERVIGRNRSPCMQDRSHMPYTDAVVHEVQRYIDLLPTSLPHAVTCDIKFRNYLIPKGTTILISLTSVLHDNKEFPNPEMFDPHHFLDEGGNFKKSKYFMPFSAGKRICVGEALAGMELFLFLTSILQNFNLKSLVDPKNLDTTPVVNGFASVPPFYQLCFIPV", "test": "Inhibition of human CYP2C9", "format": "ADME"}, "[5]": {"test": "AUC (0 to 24 hrs) in Sprague-Dawley rat at 1 mg/kg, po", "format": "ADME, organism-based", "set-up": "time < 24 hr, dose 1 mg/kg, route oral", "settings": "in vivo"}, "[6]": {"test": "AUC (0 to 24 hrs) in Sprague-Dawley rat at 10 mg/kg, po", "format": "ADME, organism-based", "set-up": "dose 10 mg/kg, time < 24 hr, route oral", "settings": "in vivo"}, "[7]": {"test": "Initial plasma concentration in Sprague-Dawley rat at 1 mg/kg, iv", "format": "ADME, organism-based"}, "[8]": {"test": "Cmax in Sprague-Dawley rat at 100 mg/kg, po", "format": "ADME, organism-based", "set-up": "dose 100 mg/kg, route oral", "settings": "in vivo"}, "[9]": {"test": "Tmax in Sprague-Dawley rat at 10 mg/kg, po", "format": "ADME, organism-based", "settings": "in vivo"}, "[10]": {"test": "Clearance in Sprague-Dawley rat at 1 mg/kg, iv", "format": "ADME, organism-based", "settings": "in vivo"}, "[11]": {"test": "Initial plasma concentration in Beagle dog at 1 mg/kg, iv", "format": "ADME, organism-based, Canis lupus familiaris"}, "[12]": {"test": "Cmax in Beagle dog at 100 mg/kg, po", "format": "ADME, organism-based, Canis lupus familiaris", "set-up": "dose 100 mg/kg, route oral", "settings": "in vivo"}, "[13]": {"test": "Lipophilicity, log P of the compound", "format": "physicochemical", "settings": "octanol/water"}, "[14]": {"test": "Metabolic stability in mouse microsomes assessed as compound metabolized after 30 mins", "format": "ADME, Microsome", "settings": "read-out: Drug metabolism", "in_short": "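Compound incubated 30 min with liver microsomes from mouse, rat, dog or human. Percent of compound metabolized recorded, as mean (SEM, n).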"}, "[15]": {"test": "Solubility of the compound in DMSO at pH 7.4 by aqueous precipitation assay", "format": "physicochemical", "in_short": "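DMSO stock diluted into aqueous buffer at pH 7.4 in a precipitation assay. Result reported as the last soluble concentration, upper limit 100 µM.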"}, "[16]": {"molecular_target": "Free fatty acid receptor 1 (Rattus norvegicus) (UniProt Q8K3T4)", "sequence (Q8K3T4 whole entry)": "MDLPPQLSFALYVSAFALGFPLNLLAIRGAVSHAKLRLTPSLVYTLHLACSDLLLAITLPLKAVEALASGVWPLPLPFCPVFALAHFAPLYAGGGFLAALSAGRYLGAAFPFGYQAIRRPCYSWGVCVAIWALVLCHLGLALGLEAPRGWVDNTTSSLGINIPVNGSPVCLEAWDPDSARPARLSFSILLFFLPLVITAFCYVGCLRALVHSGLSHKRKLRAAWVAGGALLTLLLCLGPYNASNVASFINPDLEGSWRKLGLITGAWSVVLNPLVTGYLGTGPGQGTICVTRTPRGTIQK", "test": "Agonist activity at GPR40 in Sprague-Dawley rat islets assessed as glucose-stimulated insulin secretion levels at 1 uM in presence of 11.2 mM glucose by ELISA (reference value: 6.24 ng/ml)"}, "[17]": {"system": "Rattus norvegicus", "test": "Antidiabetic activity in po dosed Zucker fa/fa rat assessed as reduction in blood glucose AUC administered for 1 day followed by OGTT at 1 hr after compound dosing and measured 60 mins post glucose challenge by oral glucose tolerance test", "format": "functional", "in_short": "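Male Zucker fa/fa rats, 10 weeks old, were dosed orally at 1, 3 and 10 mg/kg. The OGTT was run 1 h after dosing with an oral glucose challenge of 2 g/kg. The glucose AUC was calculated, and a dose-response curve gave the ED90.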"}, "[18]": {"molecular_target": "T1, Free fatty acid receptor 1", "test": "Agonist activity at human GPR40 receptor expressed in HEK293 cells assessed as increase in intracellular calcium flux after 2.5 hrs measured over 3 mins in presence of 0.1% serum albumin by calcium 4 dye-based FLIPR assay", "format": "functional, cell-based"}, "[19]": {"test": "Drug metabolism in rat hepatocytes assessed as glucuronidation", "format": "ADME, cell-based, Hepatocyte"}, "[20]": {"test": "Drug metabolism in dog hepatocytes assessed as glucuronidation", "format": "ADME, cell-based, Canis lupus familiaris, Hepatocyte"}, "[21]": {"molecular_target": "T2, Peroxisome proliferator-activated receptor delta (Homo sapiens) (UniProt Q03181)", "T2 sequence (whole entry)": "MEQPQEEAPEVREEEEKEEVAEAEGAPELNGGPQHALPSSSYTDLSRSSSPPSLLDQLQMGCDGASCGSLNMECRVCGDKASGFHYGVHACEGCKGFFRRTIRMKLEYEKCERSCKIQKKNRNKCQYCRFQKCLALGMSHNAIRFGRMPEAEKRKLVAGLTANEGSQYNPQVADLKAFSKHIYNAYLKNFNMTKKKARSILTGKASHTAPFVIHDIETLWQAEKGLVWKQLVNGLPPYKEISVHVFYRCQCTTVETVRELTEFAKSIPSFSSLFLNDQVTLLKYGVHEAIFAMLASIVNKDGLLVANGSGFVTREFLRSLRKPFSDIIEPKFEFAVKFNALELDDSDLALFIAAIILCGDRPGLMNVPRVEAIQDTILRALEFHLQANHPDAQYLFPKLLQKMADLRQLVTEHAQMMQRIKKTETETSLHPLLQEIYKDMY", "test": "Displacement of [3H]-agonist from human PPARdelta expressed in baculovirus infecetd Sf9 cells system up to 30 uM after 10 hrs in presence of DR2 by scintillation proximity assay", "in_short": "(§1)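 PPAR alpha, delta and gamma binding and functional activity were each tested at concentrations up to 30 µM.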"}, "[22]": {"molecular_target": "T3, Peroxisome proliferator-activated receptor gamma (Homo sapiens) (UniProt P37231)", "T3 sequence (whole entry)": "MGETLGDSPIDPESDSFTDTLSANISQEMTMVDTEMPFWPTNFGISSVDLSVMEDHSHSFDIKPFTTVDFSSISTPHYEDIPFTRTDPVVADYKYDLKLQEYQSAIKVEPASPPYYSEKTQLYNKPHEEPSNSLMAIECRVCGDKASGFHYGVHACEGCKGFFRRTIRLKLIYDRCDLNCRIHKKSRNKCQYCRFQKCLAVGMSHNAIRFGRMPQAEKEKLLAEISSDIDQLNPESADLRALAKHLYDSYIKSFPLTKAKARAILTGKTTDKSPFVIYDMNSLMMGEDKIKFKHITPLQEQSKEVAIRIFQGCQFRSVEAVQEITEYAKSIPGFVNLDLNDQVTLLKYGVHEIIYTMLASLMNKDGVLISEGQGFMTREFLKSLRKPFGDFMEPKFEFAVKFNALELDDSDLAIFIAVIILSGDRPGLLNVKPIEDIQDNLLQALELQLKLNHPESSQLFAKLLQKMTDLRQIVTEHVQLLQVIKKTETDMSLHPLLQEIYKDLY", "test": "Displacement of [3H]-agonist from human PPARgamma expressed in baculovirus infecetd Sf9 cells system up to 30 uM after 10 hrs in presence of DR2 by scintillation proximity assay", "in_short": "as §1"}}, "note": "Active and inactive are the calls of the source. No cut-off for these calls is given here.", "data": [{"smiles": "CC#C[C@@H](CC(=O)O)c1ccc(OCc2ccc3nc(-c4c(C)cccc4C)nn3c2)cc1", "values": [{"measurement": "%max", "setting": "[1]", "result": 124, "unit": "%"}, {"measurement": "Activity", "setting": "[2]", "result": 54, "unit": "%"}, {"measurement": "fraction unbound", "setting": "[3]", "result": "< 0.01"}, {"measurement": "IC50", "setting": "[4]", "result": "> 60", "unit": "µM"}, {"measurement": "AUC(0-t) at 24 h", "setting": "[5]", "result": 11700, "unit": "ng·h/mL"}, {"measurement": "AUC(0-t) at 24 h", "setting": "[6]", "result": 215, "unit": "µg·h/mL"}, {"measurement": "C0", "setting": "[7]", "result": 4340, "unit": "ng/mL"}, {"measurement": "Cmax", "setting": "[8]", "result": 208, "unit": "µg/mL"}, {"measurement": "Tmax", "setting": "[9]", "result": 4, "unit": "h"}, {"measurement": "clearance", "setting": "[10]", "result": 1.32, "unit": "mL/min/kg"}, {"measurement": "C0", "setting": "[11]", "result": 8240, "unit": "ng/mL"}, {"measurement": "Cmax", "setting": "[12]", "result": 260, "unit": "µg/mL"}, {"measurement": "logP", "setting": "[13]", "result": 4.8}, {"measurement": "metabolised at 0.5 h", "setting": "[14]", "result": 7, "unit": "%"}, {"measurement": "solubility kinetic", "setting": "[15]", "result": "> 100", "unit": "µM"}, {"measurement": "Activity", "setting": "[16]", "result": 17.1, "unit": "ng/mL"}, {"measurement": "ED90", "setting": "[17]", "result": 4.1, "unit": "mg/kg"}, {"measurement": "Activity", "setting": "[18]", "result": "Active"}, {"measurement": "Drug metabolism", "setting": "[19]", "result": "Metabolite_Detected"}, {"measurement": "Drug metabolism", "setting": "[20]", "result": "Metabolite_Detected"}, {"measurement": "Activity", "setting": "[21]", "result": "inactive"}, {"measurement": "Activity", "setting": "[22]", "result": "inactive"}]}]}
